Laboratory results: BindingDB's records for doi:10.1016/j.bmc.2010.05.001 (St. Jude Children'S Research Hospital, 2011)

Experiments:
[1] = target: T1, Zinc finger protein GLI1 (Homo sapiens, UniProt P08151); experiment: Inhibition of human Gli1-mediated transcriptional activity in human Rh30 cells after 24 hrs by luciferase reporter gene assay
T1 sequence (P08151 whole entry): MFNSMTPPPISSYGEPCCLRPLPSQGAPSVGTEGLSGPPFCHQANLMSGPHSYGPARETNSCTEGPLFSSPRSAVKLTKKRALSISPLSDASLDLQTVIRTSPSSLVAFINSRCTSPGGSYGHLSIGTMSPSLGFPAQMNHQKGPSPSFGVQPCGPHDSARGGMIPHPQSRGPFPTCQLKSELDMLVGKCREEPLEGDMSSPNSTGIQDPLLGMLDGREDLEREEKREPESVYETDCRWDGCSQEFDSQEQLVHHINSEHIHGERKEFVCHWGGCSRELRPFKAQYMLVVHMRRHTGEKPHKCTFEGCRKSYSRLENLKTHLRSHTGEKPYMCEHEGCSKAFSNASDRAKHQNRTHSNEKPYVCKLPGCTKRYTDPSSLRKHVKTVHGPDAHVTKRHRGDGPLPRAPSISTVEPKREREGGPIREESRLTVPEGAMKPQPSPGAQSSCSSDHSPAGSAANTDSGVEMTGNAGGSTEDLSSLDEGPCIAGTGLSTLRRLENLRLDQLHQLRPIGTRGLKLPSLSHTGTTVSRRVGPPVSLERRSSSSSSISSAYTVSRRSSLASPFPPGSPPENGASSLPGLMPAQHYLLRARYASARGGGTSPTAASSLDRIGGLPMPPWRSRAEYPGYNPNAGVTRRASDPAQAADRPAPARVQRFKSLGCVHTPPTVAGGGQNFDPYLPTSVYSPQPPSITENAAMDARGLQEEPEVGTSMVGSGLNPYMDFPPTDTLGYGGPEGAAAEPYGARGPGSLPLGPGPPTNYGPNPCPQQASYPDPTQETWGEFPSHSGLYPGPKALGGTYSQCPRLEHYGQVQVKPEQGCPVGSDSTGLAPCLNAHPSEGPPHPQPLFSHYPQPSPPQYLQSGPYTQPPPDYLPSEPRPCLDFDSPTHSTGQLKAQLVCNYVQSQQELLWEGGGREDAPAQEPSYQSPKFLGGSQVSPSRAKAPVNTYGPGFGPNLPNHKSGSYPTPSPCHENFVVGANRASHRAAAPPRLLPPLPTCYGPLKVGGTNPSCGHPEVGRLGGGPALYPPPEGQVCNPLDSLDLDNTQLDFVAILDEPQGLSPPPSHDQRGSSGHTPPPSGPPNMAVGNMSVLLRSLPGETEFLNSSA
Summary of the method: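 Rh30 cells without Gli1 transfection, transfected overnight with GliLuc-BS (500 ng/mL) and pRL-CMV (2.5 ng/mL), then replated in 96-well plates. Compound given in RPMI-1640/10% FBS for 24 h at 37 °C. Firefly luminescence divided by Renilla and normalized to DMSO-treated cells (0% inhibition), triplicates.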

[2] = target: T1, Zinc finger protein GLI1; experiment: Inhibition of human Gli1 expressed in mouse C3H10T1/2 cells assessed as inhibition of transcriptional activity after 24 hrs by luciferase reporter gene assay
Summary of the method: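 C3H10T1/2 cells transiently transfected overnight with GliLuc-BS, pRL-TK Renilla control and human Gli1 (or mouse Gli2 for Gli2 lines), 250 ng/mL each for the Gli plasmids. Firefly/Renilla dual-luciferase ratio normalized to DMSO, triplicates. Dose–response IC50 from curve fitting.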

| SMILES | IC50 [1] [µM] | IC50 [2] [nM] |
| --- | --- | --- |
| CN(C)c1ccccc1CN1CCCN(Cc2ccccc2N(C)C)C1c1ccncc1 [2-((3-(2-(dimethylamino)benzyl)-2-(pyridin-4-yl)-tetrahydropyrimidin-1(2H)-yl)methyl)-N,N-dimethylbenzenamine] | 40 |  |
| CCCN(C(=O)C(C)c1cccc(C(=O)c2ccccc2)c1)c1ccc2[nH]ccc2c1 (configuration not stated) [2-(3-Benzoylphenyl)-N-(1H-indol-5-yl)-N-propylpropanamide] |  | 1600 |
